Source: PubChem (The Scripps Research Institute Molecular Screening Center)
OX1R antag-1 – OX1R (HCRTR1) antagonists, primary screen, fluorescence, CHO/OX1R cells, Fluo-8 calcium, orexin A; inhibition, % at 5 µM; AID 434989, 2010; Orexin/Hypocretin receptor type 1 (Homo sapiens), O43613; Fluo-8 calcium fluorescence; actives 0.43% (n = 330,000);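 active means inhibition above its plate's threshold, mean inhibition of all tested compounds on the plate plus 3 SD, cut at about 37% in these data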;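 further: 0% = orexin A challenge wells and 100% = SB-334867-A antagonist wells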
GPR7 antagonist – GPR7 receptor antagonists, primary screen, cell-based, fluorescence, single concentration; Neuropeptides B/W receptor type 1 (Homo sapiens), P48145; GPR7-expressing cells, fluorescence antagonist assay; inhibition, % at 4.4 µM; actives 1.1% (n = 290,000); AID 1861, 2009; in the data active means inhibition above about 16%, passing the limit was not always enough;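 further: cells stimulated with the agonist NPW; 0% = agonist with vehicle and 100% = vehicle without agonist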
Target sequence (P48145 whole entry, looked up): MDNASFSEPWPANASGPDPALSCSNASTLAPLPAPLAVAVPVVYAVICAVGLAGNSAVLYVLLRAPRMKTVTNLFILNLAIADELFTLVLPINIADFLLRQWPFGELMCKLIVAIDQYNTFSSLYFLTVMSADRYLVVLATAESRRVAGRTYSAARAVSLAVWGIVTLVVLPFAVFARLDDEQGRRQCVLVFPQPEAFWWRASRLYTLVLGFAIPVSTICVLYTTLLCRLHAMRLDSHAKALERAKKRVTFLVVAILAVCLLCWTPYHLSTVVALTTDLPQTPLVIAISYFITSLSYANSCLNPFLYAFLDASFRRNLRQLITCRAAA
TAAR1 antagonist – human TAAR1 antagonists, primary screen, Fluo-8 calcium fluorescence, CHO RD-HGA16 cells. Trace amine-associated receptor 1 (Homo sapiens), Q96RJ0. antagonist. inhibition, % at 3 µM. actives 1.5% (n = 360,000);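 active means inhibition above a per-plate cutoff, the mean inhibition of test compounds on that plate plus 3 SD, cut at about 49% in these data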;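 further: 0% = DMSO plus EC80 beta-PEA response and 100% = DMSO alone without agonist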
Target sequence (Q96RJ0 whole entry, looked up): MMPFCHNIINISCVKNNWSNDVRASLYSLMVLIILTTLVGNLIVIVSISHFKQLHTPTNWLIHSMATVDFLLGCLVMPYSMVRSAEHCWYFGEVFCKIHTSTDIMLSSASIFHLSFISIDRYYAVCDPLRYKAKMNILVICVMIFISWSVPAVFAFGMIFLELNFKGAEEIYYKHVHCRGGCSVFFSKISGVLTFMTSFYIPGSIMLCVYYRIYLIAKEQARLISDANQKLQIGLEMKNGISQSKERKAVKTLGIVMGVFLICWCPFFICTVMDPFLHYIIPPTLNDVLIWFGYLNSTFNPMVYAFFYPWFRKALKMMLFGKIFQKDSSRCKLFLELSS
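Material: RD-HGA16 CHO cells with stable hTAAR1 and Gα16; Dosing: single nominal final test compound concentration of 3 µM; Schedule: seeding 17-24 h prior, 75-min 37 °C, 30-min RT dye loading; Detection: kinetic Fluo-8 calcium fluorescence measurement; Measure: % inhibition from peak post-agonist over basal fluorescence ratio; Benchmarks: vehicle and agonist controls.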
CHO parental Ca – ATP-evoked calcium signal inhibitors, parental CHO, primary screen, counter-screen for OX1R antagonist project, cell-based, fluorescence, Fluo-8 calcium dye; parental CHO-K1, ATP-induced calcium, Fluo-8 fluorescence; inhibition, % at 5.6 µM; actives 0.63% (n = 330,000); AID 463079, 2010;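 active means inhibition above that plate's mean sample inhibition plus 3 SD, cut at about 26% in these data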;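 further: 0% = ATP-challenged DMSO wells and 100% = DMSO wells without ATP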
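material = parental CHO cells | also added = ATP as calcium-mobilizing challenge | dosing = single point at 5.6 µM | detection = intracellular calcium via Fluo-8 no-wash fluorescent dye | read-out = % inhibition | benchmarks = low control ATP plus DMSO, high control DMSO only | repeats = one well per compound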
TAAR1 ag – human TAAR1 agonists, primary screen, Fluo-8 calcium fluorescence, CHO RD-HGA16 cells; Trace amine-associated receptor 1 (Homo sapiens), Q96RJ0; vehicle wells 0%, saturating PEA agonist 100%; activation, % at 3 µM; actives 0.99% (n = 360,000); AID 624467, 2012;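 active means activation above the mean activation of all test compounds in the run plus 3 SD, cut at about 38% in these data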
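Test system: RD-HGA16 (CHO) cells co-expressing Gα16 and hTAAR1 | Doses: Single dose, 3 µM | Schedule: 17-24 h seeding, 75 min 37 °C dye, 30 min RT | Evaluation: % activation from peak over basal fluorescence ratio, DMSO-to-PEA scaled | Technique: Kinetic Fluo-8 calcium fluorescence | Benchmarks: Low control DMSO, high control PEA (EC100)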
OX1R antag-2 – antagonists of human orexin 1 receptor (OX1R); Orexin/Hypocretin receptor type 1 (Homo sapiens), O43613; OX1R-expressing cells, FRET antagonist read-out; inhibition, % at 6.6 µM; actives 1.8% (n = 330,000); in the data active means inhibition mostly above about 38%, no sharp cut-off; inactive means mostly below about 40%;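 further: 0% = agonist challenge alone and 100% = reference antagonist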
nonsel antag count – nonselective antagonists in TAAR1 counter-screen cells, counter-screen for hTAAR1 antagonist project, cell-based, fluorescence, calcium | shares compounds with TAAR1 antagonist | counterscreen cell line, antagonist mode | inhibition, % at 3 µM | actives 77% (n = 2,400) | AID 651780, 2012; in the data active means inhibition above about 22%;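 further: CHO-Ga16 host cells stimulated with ATP at an EC80 level; 0% = agonist EC80 plus vehicle and 100% = vehicle without agonist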
TAAR1 ant conf – human TAAR1 antagonists, retest of hits, confirmation, cell-based, fluorescence | actives 40% (n = 2,400) | shares compounds with TAAR1 antagonist | inhibition, % at 3 µM | TAAR1-expressing cells, fluorescence antagonist read-out; in the data active means inhibition above about 49%;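 further: CHO-Ga16 host cells challenged with agonist PEA near its EC80; 0% = agonist at EC80 plus vehicle and 100% = vehicle with no agonist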
Ga16 nonsel ag – calcium activation in Ga16-expressing cells, counter-screen for TAAR1 antagonist project, cell-based, fluorescence | AID 651953, 2012 | activation, % at 3 µM | actives 18% (n = 2,400) | agonist counterscreen | shares compounds with TAAR1 antagonist; in the data active means activation above about 12%;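 further: 0% = vehicle wells and 100% = saturating stimulus response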
TAAR1 ag count – TAAR1 activation by candidate antagonists – cell-based, fluorescence, counter-screen for TAAR1 antagonist project; shares compounds with TAAR1 antagonist; hTAAR1 cell line, agonist mode; activation, % at 3 µM; actives 2% (n = 2,400); AID 651955, 2012; in the data active means activation above about 37%;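 further: CHO cells stably expressing TAAR1 with calcium dye readout; 0% = DMSO vehicle and 100% = full agonist response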
* = called active by the depositor; . = no result given. Compounds with a hit are over-represented: about 4.6% of the library has one in this group of screens.

SMILES | OX1R antag-1 | GPR7 antagonist | TAAR1 antagonist | CHO parental Ca | TAAR1 ag | OX1R antag-2 | nonsel antag count | TAAR1 ant conf | Ga16 nonsel ag | TAAR1 ag count
COc1ccccc1CCn1cnc(-c2cccc(F)c2)c1CC(C)C | . | . | 51* | . | 19 | . | 35* | 67* | 16* | 55*
Cc1cc(C)c(S(=O)(=O)N2C[C@H]3CON(C)[C@H]3C[C@H]2c2ccc(-n3ccnc3)cc2)c(C)c1 | . | . | -4 | . | -1 | . | . | . | . | .
COc1ccc(NC(=O)Nc2cccc3c2O[C@H](CN(C)C(=O)Nc2ccc4c(c2)OCO4)[C@@H](C)CN([C@H](C)CO)C3=O)cc1 | -6 | . | 65* | -17 | 17 | 29 | 33* | 53* | 5 | 6
CCN(CC(=O)Nc1c(F)cccc1F)C(=O)CNC(=O)c1cccc(C)c1 | -10 | -21 | -1 | -12 | 0 | 16 | . | . | . | .
COC(=O)[C@]12C[C@H](CC(=O)NCc3ccccc3)C(=O)N(Cc3ccc4c(c3)OCO4)C1=C[C@H](COCc1ccccc1)O[C@@H]2C | . | . | 6 | . | 0 | . | . | . | . | .
O=C(NCc1cccnc1)c1ccc(-c2ccc(Cl)cc2)o1 | -21 | 9 | 3 | -16 | 0 | 16 | . | . | . | .
O=C(Nc1nccs1)[C@@H]1CCCN1S(=O)(=O)c1ccccc1F | . | . | -14 | . | 2 | . | . | . | . | .
COc1ccc2c(c1)-c1c(ssc1=S)C(C)(C)N2S(=O)(=O)c1ccc(C)cc1 | -17 | -4 | 0 | -13 | -1 | 5 | . | . | . | .
COc1ccc(Nc2ncc(C(=O)N3CCN(Cc4ccccc4)CC3)c3ccccc23)cc1 | -25 | -1 | 67* | -9 | 18 | 5 | 33* | 51* | 14* | 13
COC(=O)c1ccc2[nH]c3cccc(/C(=C/c4ccccc4)c4ccccc4)c3c2c1 | -13 | -18 | -9 | -9 | 11 | 17 | . | . | . | .
Cc1[nH]c2ccccc2c1C(=O)COC(=O)C1CC(=O)N(Cc2ccccc2)C1 (centres undefined) | -12 | 13 | 70* | -14 | 26 | 32 | 31* | 53* | 13* | 13
Cc1cc(C)cc(OCC(=O)Nc2ccc(N3CCN(C(=O)c4ccco4)CC3)cc2)c1 | 10 | -10 | 74* | 5 | 23 | 26 | 43* | 62* | 12* | 9
COc1ccccc1-c1csc(C(O)(c2ccccc2)C(F)(F)F)n1 (centres undefined) | . | . | 9 | . | 0 | . | . | . | . | .
CCOC(=O)c1cc2c(=O)n3ccccc3nc2n(Cc2ccco2)c1=NC(=O)c1cccc(OC)c1 | -21 | -1 | 56* | -15 | 9 | 41 | 25* | 33 | 4 | 2
Cc1cc2c3c([nH]c2cc1S(=O)(=O)N1CCC2(CC1)OCCO2)CCCC3=O | -15 | -7 | 5 | -1 | 1 | 5 | . | . | . | .
CCOC(=O)/C(C#N)=C(C)/C=C1\Sc2ccccc2N1CC | -6 | -6 | 56* | -8 | 2 | 37 | 22* | 24 | 18* | 16
O=C(NCC1COc2ccccc2O1)C1CCCN(S(=O)(=O)c2cccc3nsnc23)C1 (centres undefined) | -12 | -14 | 28 | -21 | 10 | 75 | . | . | . | .
O=C(Nc1ccc(Cl)c(Cl)c1)c1ccccc1 | 8 | . | 22 | -7 | 27 | 33 | . | . | . | .
COc1cccc(N2C(=O)CN(Cc3cc(OC)c(OC)c(OC)c3)C2=S)c1 | -24 | 10 | -9 | -17 | 3 | 22 | . | . | . | .
COc1ccc(N2CCN(c3nc(Cl)nc(Nc4ccc(F)cc4)n3)CC2)cc1 | -28 | -9 | 78* | -15 | 2 | 1 | 27* | 51* | 10 | 17
COc1ccc(N(CC(=O)NCc2ccc(C)cc2)S(=O)(=O)c2ccccc2[N+](=O)[O-])c(OC)c1 | 8 | 6 | 5 | -10 | 10 | 45 | . | . | . | .
CCOc1ccc2nc(NC(=O)CN3CCC(n4nnc5cc(F)ccc54)CC3)sc2c1 | -15 | -1 | 68* | 11 | 14 | 34 | 23* | 42 | 6 | 6
COc1ccc(CNC(=O)COc2ccc(S(=O)(=O)N3CCCCC3)cc2Cl)cc1 | -12 | -1 | 73* | -10 | 10 | 26 | 26* | 45 | 10 | 13
CC(=NO)C1CCC2C3CCC4CC(=NO)CCC4(C)C3C(C)(O)CC12C (centres undefined) | . | . | 77* | . | 15 | . | 29* | 52* | 17* | 18
O=C(Nc1cccnc1)c1ccc(-c2ccc(Cl)cc2)o1 | -28 | -8 | -6 | -27 | 1 | 46 | . | . | . | .
SMILES | OX1R antag-1 | GPR7 antagonist | TAAR1 antagonist | CHO parental Ca | TAAR1 ag | OX1R antag-2 | nonsel antag count | TAAR1 ant conf | Ga16 nonsel ag | TAAR1 ag count
CCCCCCc1cc2cc(-c3nnc(-c4ccccc4OC)o3)c(=O)oc2cc1O | 20 | -6 | 28 | 22 | 21 | 4 | . | . | . | .
O=C(N=Nc1c(O)[nH]c2c(Cl)cc(Cl)cc12)c1ccccc1O | . | . | 24 | . | 2 | . | . | . | . | .
Nc1c(N(CCC2=CCCCC2)C(=O)c2ccc([N+](=O)[O-])o2)c(=O)[nH]c(=O)n1Cc1ccccc1 | -13 | . | 4 | -31 | 5 | 21 | . | . | . | .
COc1cc(NC(=O)N2CCNC2=O)cc(C(=O)Nc2cccc(C(F)(F)F)c2)c1 | -28 | . | 51* | -7 | 20 | 35 | 19 | 24 | 8 | 6
COc1cccc(-c2nn(-c3ccc(C)cc3)cc2C(=O)N(C)CC(=O)Nc2cccc(F)c2)c1 | 3 | . | 61* | -18 | 4 | 11 | 29* | 33 | 4 | 6
O=C(Nc1ccc(N2CCN(C(=O)c3ccco3)CC2)c(Cl)c1)c1cc2ccccc2o1 | 18 | 18 | 84* | 36* | 16 | 72* | 41* | 67* | 10 | 10
COC(=O)c1cc2c(c3c4cc(C)ccc4n(C(=O)c4ccccc4)c13)C(=O)N(Cc1ccccc1)C2 | . | . | 67* | . | 8 | . | 29* | 56* | 7 | 5
